Measured values from different studies.
Protocols differ between the studies behind these lines.
Target: Ephrin type-A receptor 4 (EPHA4, Homo sapiens, UniProt P54764)

CC(C)(C)c1cc(C=C(C#N)C#N)cc(Br)c1O  remaining activity (enzyme activity, inhibitor; 0.5 µM): 94.7%
COc1cc(Nc2ncc(F)c(Nc3ccc4c(n3)NC(=O)C(C)(C)O4)n2)cc(OC)c1OC  inhibition (binding, competition with immobilised ligand; 10 µM): 69%
Cn1cc(-c2cc(F)cc(N3CCn4c(cc5c4CCCC5)C3=O)c2CO)cc(Nc2ccc(N3CCN(C4COC4)CC3)cn2)c1=O  inhibition (enzyme activity, inhibitor; 0.1 µM): 12%
Nc1ncc(-c2nc(N3CCOCC3)nc(N3CCOCC3)n2)c(C(F)F)n1  remaining binding (cell-free assay, competition with immobilised ligand; 10 µM): 94%
Cn1cncc1[C@](O)(COc1ccc(C#N)cc1-c1ccc(OC(F)(F)F)cc1)c1ccc(C#N)cc1  remaining binding (cell-free assay, competition with immobilised ligand; 1 µM): 100%
O=c1[nH]c2ccccc2n1C1CCN(Cc2ccc(-c3[nH]c4cc5ncnc5cc4nc3-c3ccccc3)cc2)CC1  remaining signal (cell-free assay; 0.5 µM): 97.1%
Cc1nn(C)cc1-c1nc2c(N3CCN(Cc4ccc(Cl)cc4)CC3)c(Cl)cnc2[nH]1  remaining binding (binding, competition with immobilised ligand; 1 µM): 100%
Cn1cc(-c2cccc(N3CCc4c(sc5c4CC(C)(C)C5)C3=O)c2CO)cc(Nc2ccncn2)c1=O  inhibition (enzyme activity, inhibitor; 1 µM): 3%
COc1ncccc1-c1cnn2ccc(N3CCN(C(=O)OC(C)C)CC3)nc12  remaining binding (binding, competition with immobilised ligand; 1 µM): 100%
